Our source for the IC50 and Ki values is ChEMBL document CHEMBL1131316, “Potent antagonists of somatostatin: synthesis and biology” (J Med Chem, 1998).

Positions of bridges follow the written chain, without caps; N, C: chain ends. Non-standard residues stand in square brackets, D forms with d. Residues, ends and D or L forms follow the SMILES beside them. Phe(4-NO2) = N[C@@H](Cc1ccc([N+](=O)[O-])cc1)C(=O)O; dDip = N[C@@H](C(=O)O)C(c1ccccc1)c1ccccc1; Dip = N[C@H](C(=O)O)C(c1ccccc1)c1ccccc1; 2Nal = N[C@@H](Cc1ccc2ccccc2c1)C(=O)O; d2Nal = N[C@H](Cc1ccc2ccccc2c1)C(=O)O; 3Pal = N[C@@H](Cc1cccnc1)C(=O)O

The target of test [1] is Somatostatin receptor type 1 (Homo sapiens, UniProt P30872). Kind of test: Binding affinity towards cloned human somatostatin 1 (hsst) receptor. In a few lines:
(§1)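 Membranes from CHO-K1 cells stably transfected with the human receptor subtype (calcium phosphate transfection, G418 selection), homogenised and washed in Tris-HCl. Separated by filtration on PEI-soaked GF/C filters; nonspecific binding with 1.0 µM SRIF.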

Test [2] concerns the target Somatostatin receptor type 2 (Homo sapiens, UniProt P30874). Kind of test: Binding affinity towards cloned human somatostatin 2 (hsst) receptor. In a few lines: as §1
For test [3], the target named is Somatostatin receptor type 3 (Homo sapiens, UniProt P32745). The test is described as follows: Binding affinity towards cloned human somatostatin 3 (hsst) receptor. In a few lines:
as §1

For test [4], the target named is Somatostatin receptor type 4 (Homo sapiens, UniProt P31391). The test is described as follows: Binding affinity towards cloned human somatostatin 4 (hsst) receptor.
Somatostatin receptor type 4, sequence (P31391 whole entry): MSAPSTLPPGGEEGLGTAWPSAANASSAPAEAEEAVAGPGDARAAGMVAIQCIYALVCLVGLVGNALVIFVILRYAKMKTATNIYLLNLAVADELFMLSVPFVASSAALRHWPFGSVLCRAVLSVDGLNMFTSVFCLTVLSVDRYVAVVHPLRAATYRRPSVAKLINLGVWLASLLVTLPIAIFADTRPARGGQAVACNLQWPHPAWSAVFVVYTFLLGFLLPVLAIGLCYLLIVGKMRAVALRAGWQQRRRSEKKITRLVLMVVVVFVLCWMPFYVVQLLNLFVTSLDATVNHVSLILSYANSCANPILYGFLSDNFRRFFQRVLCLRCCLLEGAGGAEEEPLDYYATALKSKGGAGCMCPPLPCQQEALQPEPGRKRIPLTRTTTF
Test [5] addresses Somatostatin receptor type 5 (Homo sapiens, UniProt P35346). The test is described as follows: Binding affinity towards cloned human somatostatin 5 (hsst) receptor. In a few lines:
as §1

Somatostatin receptor type 1, sequence (P30872 whole entry): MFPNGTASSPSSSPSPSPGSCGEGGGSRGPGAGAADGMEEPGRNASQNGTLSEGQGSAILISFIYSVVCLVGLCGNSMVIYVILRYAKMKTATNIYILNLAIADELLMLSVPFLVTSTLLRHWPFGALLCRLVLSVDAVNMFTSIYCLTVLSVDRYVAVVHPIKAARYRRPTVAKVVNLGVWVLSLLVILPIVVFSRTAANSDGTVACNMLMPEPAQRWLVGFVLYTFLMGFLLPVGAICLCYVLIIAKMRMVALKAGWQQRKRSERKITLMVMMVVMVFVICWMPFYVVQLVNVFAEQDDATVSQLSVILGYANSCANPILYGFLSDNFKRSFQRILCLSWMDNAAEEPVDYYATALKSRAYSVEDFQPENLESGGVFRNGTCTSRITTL
Somatostatin receptor type 3, sequence (P32745 whole entry): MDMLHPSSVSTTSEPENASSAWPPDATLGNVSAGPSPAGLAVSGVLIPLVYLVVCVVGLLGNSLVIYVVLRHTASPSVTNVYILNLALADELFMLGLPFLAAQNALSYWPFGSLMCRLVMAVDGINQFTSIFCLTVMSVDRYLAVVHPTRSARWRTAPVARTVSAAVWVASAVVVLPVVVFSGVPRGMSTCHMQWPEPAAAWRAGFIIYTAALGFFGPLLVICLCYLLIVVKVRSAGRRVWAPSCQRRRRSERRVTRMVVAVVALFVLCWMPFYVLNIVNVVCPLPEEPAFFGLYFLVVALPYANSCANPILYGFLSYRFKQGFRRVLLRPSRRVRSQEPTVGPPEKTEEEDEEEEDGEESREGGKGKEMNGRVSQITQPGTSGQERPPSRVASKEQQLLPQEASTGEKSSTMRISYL
Somatostatin receptor type 5, sequence (P35346 whole entry): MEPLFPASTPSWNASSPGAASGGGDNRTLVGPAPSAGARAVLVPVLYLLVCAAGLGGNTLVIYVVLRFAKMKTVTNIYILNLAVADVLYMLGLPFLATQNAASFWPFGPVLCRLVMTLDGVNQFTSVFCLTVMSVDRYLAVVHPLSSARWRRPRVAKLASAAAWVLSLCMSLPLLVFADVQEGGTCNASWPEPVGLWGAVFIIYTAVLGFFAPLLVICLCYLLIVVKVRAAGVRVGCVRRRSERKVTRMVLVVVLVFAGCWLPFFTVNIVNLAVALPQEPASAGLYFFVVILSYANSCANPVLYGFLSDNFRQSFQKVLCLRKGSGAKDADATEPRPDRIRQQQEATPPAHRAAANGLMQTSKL
Somatostatin receptor type 2, sequence (P30874 whole entry): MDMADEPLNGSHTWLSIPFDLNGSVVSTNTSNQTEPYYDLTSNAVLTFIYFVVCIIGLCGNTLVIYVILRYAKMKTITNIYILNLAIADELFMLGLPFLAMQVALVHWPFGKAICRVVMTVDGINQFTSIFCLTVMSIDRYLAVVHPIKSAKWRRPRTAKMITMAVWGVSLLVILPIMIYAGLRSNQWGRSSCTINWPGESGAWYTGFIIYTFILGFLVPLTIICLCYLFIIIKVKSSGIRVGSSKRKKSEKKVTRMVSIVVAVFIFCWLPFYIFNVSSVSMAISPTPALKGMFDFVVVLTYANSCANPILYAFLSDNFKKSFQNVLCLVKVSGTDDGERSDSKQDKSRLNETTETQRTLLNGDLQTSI

What is called IC50 is the concentration that gives 50% inhibition. As usually defined, the Ki is the equilibrium dissociation constant of an inhibitor or competing ligand from its target. Read a high Ki as a looser hold on the target. Turning to `CC(C)[C@@H]1NC(=O)[C@H](CCCCN)NC(=O)[C@@H](Cc2c[nH]c3ccccc23)NC(=O)[C@H](Cc2ccc(O)cc2)NC(=O)[C@H](NC(=O)[C@H](N)Cc2ccc3ccccc3c2)CSSC[C@@H](C(=O)N[C@H](C(N)=O)[C@@H](C)O)NC1=O`, the IC50 in test [1] is 1.58 µM. In test [2], this compound had a Ki of 0.306 µM.
Take `CC(C)[C@@H]1NC(=O)[C@H](CCCCN)NC(=O)[C@@H](Cc2c[nH]c3ccccc23)NC(=O)[C@H](Cc2ccc(O)cc2)NC(=O)[C@@H](NC(=O)[C@H](N)Cc2ccc3ccccc3c2)CSSC[C@H](C(=O)N[C@H](C(N)=O)[C@@H](C)O)NC1=O`: the IC50 in test [3] worked out at 1 µM; in test [1] it was 4.84 µM. In test [2], this compound registered a Ki of 0.35 µM.
In the case of `CC(C)[C@@H]1NC(=O)[C@H](CCCCN)NC(=O)[C@@H](Cc2c[nH]c3ccccc23)NC(=O)[C@H](Cc2ccc(O)cc2)NC(=O)[C@H](NC(=O)[C@@H](N)Cc2ccc3ccccc3c2)CSSC[C@@H](C(=O)N[C@@H](Cc2ccc3ccccc3c2)C(N)=O)NC1=O`, the IC50 in test [3] amounted to 0.161 µM; in test [4], 1 µM; in test [1], 2 µM. Also, the results for the Ki in test [2] and in test [5] were 0.0376 µM and 0.302 µM, respectively.
In the case of `CC(C)[C@H](NC(=O)[C@H](CCCCN)NC(=O)[C@@H](Cc1c[nH]c2ccccc12)NC(=O)[C@H](Cc1ccc(O)cc1)NC(=O)[C@@H](Cc1ccc(Cl)cc1)NC(=O)[C@@H](N)Cc1ccccc1)C(=O)N[C@@H](Cc1ccccc1)C(=O)N[C@H](C(N)=O)[C@@H](C)O`, the IC50 was determined as 0.648 µM in test [3], 1 µM in test [4] and 1 µM in test [1]. Further, the Ki in test [2] amounted to 0.797 µM; in test [5], 2.74 µM.
As to `C[C@@H](O)[C@H](NC(=O)[C@H](Cc1ccccc1)NC(=O)[C@@H](NC(=O)[C@H](CCCCN)NC(=O)[C@@H](Cc1c[nH]c2ccccc12)NC(=O)[C@H](Cc1ccc(O)cc1)NC(=O)[C@@H](Cc1ccccc1)NC(=O)[C@@H](N)Cc1ccccc1)[C@@H](C)O)C(N)=O`, the IC50 in test [3] is 0.216 µM; in test [4], 1 µM; in test [1], 1 µM. Besides, the Ki in test [2] worked out at 0.445 µM; in test [5] it was 1.18 µM.
`CC(C)[C@@H]1NC(=O)[C@H](CCCCN)NC(=O)[C@@H](Cc2c[nH]c3ccccc23)NC(=O)[C@H](Cc2ccc(O)cc2)NC(=O)[C@H](NC(=O)[C@H](N)Cc2ccccc2)C(C)(C)SSC[C@@H](C(=O)N[C@H](C(N)=O)[C@@H](C)O)NC1=O`: the IC50 in test [3] came to 0.821 µM; in test [4], 1 µM; in test [1] it was 1 µM. Moreover, in test [2], the Ki came to 2.55 µM.
For the compound `CC(=O)N[C@@H]1CSSC[C@@H](C(=O)N[C@H](C(N)=O)[C@@H](C)O)NC(=O)[C@H](C(C)C)NC(=O)[C@H](CCCCN)NC(=O)[C@@H](Cc2c[nH]c3ccccc23)NC(=O)[C@H](Cc2ccc(O)cc2)NC1=O`, the IC50 in test [3], in test [4] and in test [1] was 1 µM each time. The Ki in test [2] and in test [5] was 1 µM each time.
As for `CC[C@@H]1NC(=O)[C@H](CCCCN)NC(=O)[C@@H](Cc2c[nH]c3ccccc23)NC(=O)[C@H](Cc2ccc(O)cc2)NC(=O)[C@H](NC(=O)[C@H](N)Cc2ccccc2)CSSC[C@@H](C(=O)N[C@H](C(N)=O)[C@@H](C)O)NC1=O`, the IC50 in test [3] is 0.14 µM; in test [4] it was 1 µM; in test [1], 1 µM. Also, in test [2], the Ki was 0.183 µM.
As for `CC(C)[C@@H]1NC(=O)[C@H](CCCCN)NC(=O)[C@@H](Cc2c[nH]c3ccccc23)NC(=O)[C@H](Cc2ccc(O)cc2)NC(=O)[C@H](NC(=O)[C@@H](N)Cc2ccc3ccccc3c2)CSSC[C@@H](C(=O)N[C@H](C(N)=O)[C@@H](C)O)NC1=O`, the IC50 in test [3] worked out at 0.733 µM; in test [1] it was 2.16 µM. Besides, in test [2], the affinity corresponds to a Ki of 0.118 µM.
As for `C[C@@H](O)[C@@H]1NC(=O)[C@H](CCCCN)NC(=O)[C@@H](Cc2c[nH]c3ccccc23)NC(=O)[C@H](Cc2ccccc2)NC(=O)[C@H](Cc2ccccc2)NC(=O)[C@H](N)CSSC[C@H](C(N)=O)NC(=O)[C@H](Cc2ccccc2)NC1=O`, the figures for the IC50 in test [3] and in test [1] were 0.0056 µM and 0.723 µM, respectively. The Ki is 0.0348 µM in test [2] and 0.028 µM in test [5].
On to `C[C@@H](O)[C@H](NC(=O)[C@@H]1CSSC[C@@H](NC(=O)[C@H](N)Cc2ccccc2)C(=O)N[C@@H](Cc2cccnc2)C(=O)N[C@H](Cc2c[nH]c3ccccc23)C(=O)N[C@@H](CCCCN)C(=O)N[C@@H]([C@@H](C)O)C(=O)N1)C(N)=O`, for which the IC50 in test [3] stood at 1.36 µM; in test [4] it was 1 µM; in test [1], 1 µM. In addition, the figures for the Ki in test [2] and in test [5] were 0.566 µM and 1 µM, respectively.
For `CC(C)NC(=O)[C@@H]1CSSC[C@@H](NC(=O)[C@@H](N)Cc2ccc3ccccc3c2)C(=O)N[C@@H](Cc2ccc(O)cc2)C(=O)N[C@H](Cc2c[nH]c3ccccc23)C(=O)N[C@@H](CCCCN)C(=O)N[C@@H](C(C)C)C(=O)N1`, the IC50 came to 1.23 µM in test [3], 1 µM in test [4] and 1 µM in test [1]. The compound further showed a Ki in test [2] of 0.435 µM.
As to `CC(C)[C@H](NC(=O)[C@H](CCCCN)NC(=O)[C@@H](Cc1c[nH]c2ccccc12)NC(=O)[C@H](Cc1ccc(O)cc1)NC(=O)[C@@H](Cc1ccc(Cl)cc1)NC(=O)[C@H](N)Cc1ccc2ccccc2c1)C(=O)N[C@@H](Cc1ccccc1)C(=O)N[C@@H](Cc1ccc2ccccc2c1)C(N)=O`, the values for the IC50 in test [3], in test [4] and in test [1] were 0.619 µM, 1 µM and 1 µM, respectively. Also, the Ki in test [2] was determined as 0.526 µM; in test [5], 0.178 µM.
Take `CC(C)[C@@H]1NC(=O)[C@H](CCCCN)NC(=O)[C@@H](Cc2c[nH]c3ccccc23)NC(=O)[C@H](Cc2ccc(O)cc2)NC(=O)[C@@H](C)N(C)C(=O)[C@H](Cc2ccccc2)NC1=O`: the IC50 stood at 0.404 µM in test [3] and 1 µM in test [1]. In addition, the Ki in test [5] stood at 1 µM.
As for `CC(C)[C@H](NC(=O)[C@H](CCCCN)NC(=O)[C@@H](Cc1c[nH]c2ccccc12)NC(=O)[C@H](Cc1ccc(O)cc1)NC(=O)[C@@H](Cc1ccc(Cl)cc1)NC(=O)[C@@H](N)Cc1ccc2ccccc2c1)C(=O)N[C@@H](Cc1ccccc1)C(=O)N[C@@H](Cc1ccc2ccccc2c1)C(N)=O`, the IC50 in test [3] was 1.61 µM; in test [4], 1 µM; in test [1], 1 µM. The Ki in test [2] came to 1 µM; in test [5] it was 1.96 µM.
Regarding `CC(C)[C@@H]1NC(=O)[C@H](CCCCN)NC(=O)[C@@H](Cc2c[nH]c3ccccc23)NC(=O)[C@H](Cc2ccc(O)cc2)NC(=O)[C@H](NC(=O)[C@H](N)Cc2ccc3ccccc3c2)CSSC[C@@H](C(=O)N[C@H](Cc2ccc3ccccc3c2)C(N)=O)NC1=O`, the IC50 was found to be 1.08 µM in test [3], 1 µM in test [4] and 1.66 µM in test [1]. Besides, the figures for the Ki in test [2] and in test [5] were 0.0829 µM and 0.358 µM, respectively.
For `CC(C)[C@@H]1NC(=O)[C@H](CCCCN)NC(=O)[C@@H](Cc2c[nH]c3ccccc23)NC(=O)[C@H](Cc2ccc(O)cc2)NC(=O)[C@H](NC(=O)[C@@H](N)Cc2c[nH]c3ccccc23)CSSC[C@@H](C(=O)N[C@H](Cc2ccc3ccccc3c2)C(N)=O)NC1=O` (H-W[dC]Y[dW]KVC[d2Nal]-NH2; disulfide 2-7), in that order: 0.649 µM, 1 µM, 0.588 µM, 0.0772 µM and 0.221 µM.
In the case of `CC(C)[C@@H]1NC(=O)[C@H](CCCCN)NC(=O)[C@@H](Cc2c[nH]c3ccccc23)NC(=O)[C@H](Cc2c[nH]cn2)NC(=O)[C@H](NC(=O)[C@@H](N)Cc2ccc3ccccc3c2)CSSC[C@@H](C(=O)N[C@@H](C(N)=O)C(c2ccccc2)c2ccccc2)NC1=O` (H-[2Nal][dC]H[dW]KVC[dDip]-NH2; disulfide 2-7), the IC50 in test [3] came to 1.2 µM; in test [4], 1 µM; in test [1], 1.09 µM. The compound also gave a Ki in test [5] of 1 µM.
As for `CC(C)[C@@H]1NC(=O)[C@H](CCCCN)NC(=O)[C@@H](Cc2c[nH]c3ccccc23)NC(=O)[C@H](Cc2cccnc2)NC(=O)[C@H](NC(=O)[C@@H](N)Cc2ccc3ccccc3c2)CSSC[C@@H](C(=O)N[C@H](C(N)=O)C(c2ccccc2)c2ccccc2)NC1=O` (H-[2Nal][dC][3Pal][dW]KVC[Dip]-NH2; disulfide 2-7), the IC50 in test [3] came out at 0.903 µM; in test [4], 1 µM; in test [1] it was 1 µM. Besides, the Ki in test [2] came out at 0.355 µM; in test [5], 1 µM.
For the compound `CC(C)[C@@H]1NC(=O)[C@H](CCCCN)NC(=O)[C@@H](Cc2c[nH]c3ccccc23)NC(=O)[C@H](Cc2ccc(O)cc2)NC(=O)[C@H](NC(=O)[C@@H](N)Cc2ccc([N+](=O)[O-])cc2)CSSC[C@@H](C(=O)N[C@@H](Cc2ccc(O)cc2)C(N)=O)NC1=O` (H-[Phe(4-NO2)][dC]Y[dW]KVCY-NH2; disulfide 2-7), the IC50 in test [3] worked out at 0.177 µM; in test [4], 0.632 µM; in test [1], 3.22 µM. Moreover, the Ki in test [2] came out at 0.0234 µM; in test [5], 0.101 µM.
In the case of `CC(C)[C@@H]1NC(=O)[C@H](CCCCN)NC(=O)[C@@H](Cc2c[nH]c3ccccc23)NC(=O)[C@H](Cc2cccnc2)NC(=O)[C@H](NC(=O)[C@@H](N)Cc2ccc([N+](=O)[O-])cc2)CSSC[C@@H](C(=O)N[C@@H](Cc2ccc(O)cc2)C(N)=O)NC1=O` (H-[Phe(4-NO2)][dC][3Pal][dW]KVCY-NH2; disulfide 2-7), the IC50 in test [3] came to 0.235 µM; in test [4], 0.757 µM; in test [1], 0.245 µM. Besides, the Ki in test [2] came out at 0.0353 µM; in test [5], 0.529 µM.
Consider `CC(C)[C@@H]1NC(=O)[C@H](CCCCN)NC(=O)[C@@H](Cc2c[nH]c3ccccc23)NC(=O)[C@H](Cc2ccc(O)cc2)NC(=O)[C@@H](NC(=O)[C@H](N)Cc2ccc3ccccc3c2)CSSC[C@H](C(=O)N[C@@H](Cc2ccc3ccccc3c2)C(N)=O)NC1=O` (stereo in doubt; 27), for which the IC50 in test [3], in test [4] and in test [1] was 1 µM each time. In test [2], this compound had a Ki of 0.139 µM.
